The list is not random: actives were taken first. Their share in the collection is about 3.1%.
NS3 helicase inh: blocks Hepatitis C virus NS3 helicase unwinding. NS3 helicase DNA unwinding, Cy5 molecular beacon fluorescence. inhibition, % at 10.9 µM. 290,000 tested, 0.56% active. AID 1800;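 active = inhibition above the mean of all tested compounds plus 3 SD, set per campaign, cut at about 35% in these data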;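 also: 0% = DMSO wells and 100% = thioflavine S control wells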
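Compound dosing – single dose, 10.9 µM nominal final, DMSO 0.8% final · System – NS3 helicase fragment of HCV · Buffer or medium – MOPS pH 6.5, MgCl2, DTT, Tween20, BSA · Signal – Cy5 beacon fluorescence read at start and 1 h · Also added – annealed dual-labelled DNA beacon duplex, ATP-started · Schedule – 1 h at 25 °C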
core dimer inh: blocks dimerization of HCV core protein. 300,000 tested, 0.33% active. inhibition, % at 5 µM. TR-FRET GST/Flag-core106 dimerization, 1536-well;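 active = inhibition above the mean of all tested compounds plus 3 SD, set per screening campaign, cut at about 45% in these data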
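System: GST/Flag-tagged HCV core106 proteins. Incubation: compound-protein-antibody incubation 4 h at 22.5 °C. Technique: HTRF with 340 nm excitation, 617/671 nm emission. Medium: KF-containing HEPES buffer, pH 7.45, DTT, CHAPS, BSA. Read-out: inhibition (%) from 671 over 617 nm ratio. Also added: Eu(K)-anti-GST 90 ng/mL plus XL665-anti-Flag 1 µg/mL.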
VIM-2 inhibitor: blocks Pseudomonas aeruginosa VIM-2 metallo-beta-lactamase; purified VIM-2, nitrocefin hydrolysis, epi-absorbance fluorescence; AID 1527; 290,000 tested, 0.89% active; inhibition, % at 5.6 µM;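 active = inhibition above the mean of all tested compounds plus 3 SD, cutoff set per screening run, cut at about 7.5% in these data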;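 also: red hydrolysis product quenches plate fluorescence so inhibitors raise well fluorescence; 0% = enzyme with DMSO and 100% = DMSO without enzyme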
IMP-1 inh: blocks Pseudomonas aeruginosa IMP-1 metallo-beta-lactamase | purified IMP-1, nitrocefin hydrolysis, epi-absorbance fluorescence | inhibition, % at 5.6 µM | 290,000 tested, 0.45% active;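 active = inhibition above the mean plus 3 SD of all compounds in the same screening run, cut at about 4.5% in these data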;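 also: 0% = IMP-1 with DMSO and 100% = DMSO wells lacking enzyme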
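Assay system: purified recombinant IMP-1 beta-lactamase. Input: IMP-1 0.2 nM before substrate addition. Buffer or medium: Zinc- and detergent-supplemented HEPES buffer, pH 7.1. Schedule: 25 °C, 15 min preincubation, 25 min reaction. Signal: Epi-absorbance fluorescence, 480 nm excitation, 530 nm emission. Evaluation: percent inhibition from optical density relative to buffer-blank wells.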
UBC9 SUMO inh: SUMOylation inhibition; 290,000 tested, 0.36% active; P63279; HTRF SUMOylation assay, SAE1/SAE2 + UBC9, in vitro; AID 2006; inhibition, % at 35 µM; in the data active = inhibition above about 50%, passing the limit was not always enough
Target sequence (P63279 whole entry, looked up): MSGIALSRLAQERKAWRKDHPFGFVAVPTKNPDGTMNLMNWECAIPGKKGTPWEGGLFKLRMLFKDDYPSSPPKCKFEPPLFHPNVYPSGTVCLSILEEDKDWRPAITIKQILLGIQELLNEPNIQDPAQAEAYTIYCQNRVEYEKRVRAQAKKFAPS
PHOSPHO1 block: PHOSPHO1 (human) inhibition; recombinant PHOSPHO1, absorbance phosphatase assay; inhibition, % at 13.3 µM; 290,000 tested, 1.1% active; Q8TCT1; in the data active = inhibition above about 60%
Target sequence (Q8TCT1 whole entry, looked up): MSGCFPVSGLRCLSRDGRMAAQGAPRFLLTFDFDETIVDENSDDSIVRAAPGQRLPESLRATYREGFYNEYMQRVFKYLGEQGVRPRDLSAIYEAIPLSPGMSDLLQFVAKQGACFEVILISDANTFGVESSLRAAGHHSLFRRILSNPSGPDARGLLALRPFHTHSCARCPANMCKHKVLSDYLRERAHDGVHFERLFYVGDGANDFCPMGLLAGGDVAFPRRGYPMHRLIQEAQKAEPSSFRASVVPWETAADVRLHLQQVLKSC
NS3 helicase cf: HCV NS3 helicase inhibition, confirmation assay; AID 1943; shares compounds with NS3 helicase inh; 1,600 tested, 31% active; NS3 helicase DNA unwinding, Cy5 molecular beacon fluorescence; inhibition, % at 10.9 µM;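 active = inhibition above the mean of all tested compounds plus 3 SD, cutoff set per campaign, cut at about 36% in these data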
DNA FID counter: counter-screen for HCV NS3 helicase inhibitors: DNA intercalator displacement. inhibition, % at 7.9 µM. 1,600 tested, 4% active. shares compounds with NS3 helicase inh. DNA fluorescent intercalator displacement, fluorescence; in the data active = inhibition above about 37%;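 also: 0% = vehicle and 100% = reference compound; higher means more displacement of ethidium bromide from the DNA hairpin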
Active calls of the source: *; nt = not tested or not shown.

SMILES	NS3 helicase inh	core dimer inh	VIM-2 inhibitor	IMP-1 inh	UBC9 SUMO inh	PHOSPHO1 block	NS3 helicase cf	DNA FID counter
Nc1nc(-c2ccco2)cs1	37*	-6	1	-2	-5	93*	-14	-1
Cc1c(C(=O)Nc2ccncc2)sc2nc(-c3ccc(F)cc3)cn12	-17	-43	-1	-1	-21	6	nt	nt
O=C(O)CCC(=O)N1N=C(c2c(-c3ccccc3)c3cc(Cl)ccc3[nH]c2=O)CC1c1cccs1 (stereo unspecified)	37*	9	-4	-2	24	5	90*	-9
O=C(O)c1ccc(Cl)c2c1C1C=CCC1C(c1ccccn1)N2 (stereo unspecified)	63*	11	-1	0	33	83*	75*	7
Brc1cc2c(cc1/C=N/Nc1nc3ccccc3s1)OCO2	13	3	-2	-1	12	24	nt	nt
Cc1cc(C)c(NC(=S)N(C)C)c(C)c1	5	-1	0	0	25	-3	nt	nt
Cc1cc(Cl)ccc1OCc1n[nH]c(=S)n1C1CCCCC1	-2	13	-1	-1	14	55	nt	nt
COc1ccc(CCNC(=O)COC(=O)/C=C/c2cc(OC)c(OC)c(OC)c2)cc1OC	43*	-3	-5	-3	2	8	-15	-41
Cc1c(CC(=O)NCC(=O)O)c(=O)oc2cc3occ(-c4ccccc4)c3cc12	38*	3	0	-1	10	5	51*	-29
Cc1ccc(N2C(=O)CC(N(O)C3CC(=O)N(c4ccc(C)cc4)C3=O)C2=O)cc1 (stereo unspecified)	38*	0	-2	-2	-9	-20	-14	-12
Cc1cc(NS(=O)(=O)c2ccc(NC(=O)/C=C/c3c(F)cccc3Cl)cc2)nc(C)n1	36*	-1	-3	-1	15	nt	-22	-6
O=C(Nc1ccccc1O)c1cc2cc(Br)ccc2oc1=O	43*	5	-2	-2	27	39	-6	4
O=C(Nc1cccc([N+](=O)[O-])c1)c1ccc2ccccc2c1O	5	-14	1	-2	12	16	nt	nt
Cc1ccc(S(=O)(=O)N(C)C)cc1NC(=O)COC(=O)/C=C/c1ccc(F)cc1	nt	0	nt	nt	nt	nt	nt	nt
COc1ccc2c(c1)C(c1ccc(Cl)cc1)NC(=O)C2 (stereo unspecified)	nt	-16	nt	nt	nt	nt	nt	nt
CC(C)c1ccccc1NC(=O)COC(=O)CCN1C(=O)/C(=C\C=C\c2ccccc2)SC1=S	7	43	-6	-1	29	0	nt	nt
O=C(Nc1ccccc1)c1ccc2nc(-c3ccco3)c(-c3ccco3)nc2c1	46*	75*	-3	-1	nt	-17	78*	53*
N=C(N)c1ccc(Cl)cc1	4	1	-3	-1	5	22	nt	nt
CC(C)(O)c1[nH]c2ccc(C(F)(F)F)cc2c1C(C)(C)O	5	-10	-1	1	1	10	nt	nt
COC(=O)CCSC(=S)N1CCOCC1	-2	-3	-1	-2	1	-4	nt	nt
C/C(Cc1ccccc1)=N\NC(=O)CNC(=O)c1ccccc1Br	2	3	1	-2	1	-4	nt	nt
COc1ccccc1NC(=O)/C=C\c1ccco1	53*	7	-2	-1	2	27	-10	-1
Cc1ccc(C(=O)/C=C/c2ccc(-c3ccccc3[N+](=O)[O-])o2)cc1	37*	6	-1	0	21	53	39*	17
COc1ccc(-c2c(C#N)c(SCC(=O)c3cc4ccccc4oc3=O)nc(C)c2C(=O)Nc2ccccc2)cc1	52*	-6	-5	-4	43	-6	11	-5
CN1C(=O)c2cccc3c(S(=O)(=O)N4CCCC4C(=O)O)ccc1c23 (stereo unspecified)	-11	-6	1	-1	31	8	nt	nt
SMILES	NS3 helicase inh	core dimer inh	VIM-2 inhibitor	IMP-1 inh	UBC9 SUMO inh	PHOSPHO1 block	NS3 helicase cf	DNA FID counter
O=C(CN(C(=O)c1csnn1)c1ccccc1C(F)(F)F)NC1CCCCC1	2	-4	-1	-2	1	2	nt	nt
Cc1ccc(S(=O)(=O)N2CCN=C2SC(C)c2ccccc2)cc1 (stereo unspecified)	-9	3	-1	-3	-6	37	nt	nt
COCC(=O)Nc1nnc(-c2ccc(C(C)(C)C)cc2)s1	1	-1	-3	-3	-8	45	nt	nt
CCCc1cc(=O)oc2cc(C)cc(OC(C)C(=O)NCCCN3CCOCC3)c12 (stereo unspecified)	2	4	-1	-4	20	17	nt	nt
COc1ccc(-c2csc(NC(=O)c3ccccc3Br)c2C(=O)O)cc1	41*	15	-2	-3	6	38	59*	-18
NC(=S)N/N=C/c1c(O)ccc2ccccc12	57*	-11	0	0	23	-2	7	-1
OCCN1CCN(Cc2cc(Cl)c3cccnc3c2O)CC1	-2	-8	-3	-2	-44	26	nt	nt
O=C1/C(=C\c2ccccn2)SC(=S)N1c1ccc(S(=O)(=O)Nc2nccs2)cc1	36*	15	1	-1	39	3	-17	25
CCOC(=O)c1c(-c2ccccc2)oc2ccc(OCC(=O)NNC(=O)CCC(=O)O)cc12	41*	nt	-2	-6	34	-5	9	-18
CSc1ccccc1NC(=O)CN(C)C(=O)C1CCN(C(=O)Nc2ccccc2)CC1	nt	-1	nt	nt	nt	nt	nt	nt
CN(C)c1ccc(/C=C/c2ccc3c4ccccc4ccc3[n+]2-c2ccccc2)cc1	63*	nt	-1	-9	-22	45	91*	101*
NC(=O)c1ccccc1NC(=O)Nc1ccc(F)c(Cl)c1	3	-6	-1	-3	5	32	nt	nt
CCOC(=O)Cc1cc(=O)n2[nH]cc(-c3ccc(Cl)cc3)c2n1	64*	4	-4	-5	9	21	84*	13
Cc1cccc(C)c1NC(=O)CS(=O)CC(=O)NCC1OCCc2ccccc21 (stereo unspecified)	-12	3	-1	0	26	-8	nt	nt
Cc1ccc(S(=O)(=O)NCCCCCC(=O)NCCc2ccccc2)cc1	43*	-5	-3	-6	-3	19	-11	-28
COc1cc(/C=N/Nc2ccc(Cl)c(C(=O)O)c2)ccc1OCC(=O)N1C(C)CCCC1C (stereo unspecified)	45*	9	0	-2	26	28	70*	-9
